Experiment [1] in a line: Inhibition of yeast PGI. On the set-up: species or system Saccharomyces cerevisiae.
A short description of experiment [2]: Inhibition of Escherichia coli PMI.
Experiment [3] relates to Mycobacterium tuberculosis. Briefly: Antimicrobial activity against Mycobacterium tuberculosis at 1 mM. The experiment is classed as functional, organism-based.
In experiment [4] the test system is Yersinia pestis. The experiment in a line: Antimicrobial activity against Yersinia pestis at 1 mM. It is filed as functional, organism-based.
For experiment [5], the system named is Candida albicans. The experiment in a line: Antimicrobial activity against Candida albicans at 1 mM. It is filed as functional, organism-based. The gist of the method: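 Growth inhibition was tested in cultivated microbial cultures at concentrations up to 1 mM.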
Experiment [6] concerns the target T1, Fructose-bisphosphate aldolase A (Oryctolagus cuniculus, UniProt P00883).
T1 sequence (P00883 whole entry): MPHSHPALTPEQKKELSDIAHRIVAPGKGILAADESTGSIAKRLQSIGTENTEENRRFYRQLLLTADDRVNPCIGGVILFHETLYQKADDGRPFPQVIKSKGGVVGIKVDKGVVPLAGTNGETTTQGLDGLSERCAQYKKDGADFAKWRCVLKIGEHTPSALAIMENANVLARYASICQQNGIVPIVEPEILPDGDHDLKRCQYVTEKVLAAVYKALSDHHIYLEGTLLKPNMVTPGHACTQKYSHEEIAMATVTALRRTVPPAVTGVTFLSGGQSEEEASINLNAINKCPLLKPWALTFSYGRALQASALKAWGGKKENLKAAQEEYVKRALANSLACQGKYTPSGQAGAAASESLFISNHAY
Briefly: Inhibition of rabbit muscle FBA-1.

Experiment [7] in a line: Inhibition of Candida albicans FBA-2.
Experiment [8] is described as follows: Inhibition of Helicobacter pylori FBA-2.
A short description of experiment [9]: Inhibition of Mycobacterium tuberculosis FBA-2.
Experiment [10] is described as follows: Inhibition of Yersinia pestis FBA-2.

Calls of active or inactive are those of the source. The calls are words filed in the database; no cut-off is given here.

As a reminder, the IC50 is the concentration that inhibits the measured activity by half. Lower therefore signals greater potency in that assay. As to `O=C(NO)[C@@H](O)[C@H](O)[C@H](O)CO`, the concentration for half-maximal inhibition (IC50) in [1] came out at 5540 µM; in [2], 10000 µM.
As to `O=C(COP(=O)(O)O)N(O)CCCCOP(=O)(O)O`, the result in experiment [3], in [4] and in experiment [5] was inactive.
As usually defined, the Ki is a dissociation constant, usually derived from enzyme kinetics or from competition with a known ligand. Read a low Ki as a stronger hold on the target. On to `O=C(NO)[C@@H](O)[C@H](O)[C@H](O)COP(=O)(O)O`, for which the results for the Ki in [1] and in experiment [2] were 0.23 µM and 0.08 µM, respectively.
As for `O=C(CO)N(O)CCCCOP(=O)(O)O`, the Ki was greater than 1000 µM in [6]; 0.76 µM in [7]; 1.2 µM in experiment [8]; 0.175 µM in [9]; 0.08 µM in experiment [10].
Molecule `NO.O=C(O)C(C[C@@H](O)[C@@H](O)[C@H](O)C(=O)NO)C(=O)O` displayed an IC50 in experiment [1] of 2290 µM. The molecule further came in with a Ki in [2] of 162 µM.
Take `O=C(O)C(CCCCN(O)C(=O)COP(=O)(O)O)C(=O)O`: the inhibition constant (Ki) came out at 257 µM in experiment [6]; 0.05 µM in experiment [7]; 0.04 µM in experiment [8]; 0.004 µM in [9]; 0.008 µM in [10]. The result in experiment [3], in experiment [4] and in experiment [5] was inactive.
As for `O=C(O)C(CC(=O)N(O)CCCCOP(=O)(O)O)C(=O)O`, the Ki in [6] turned out to be 500 µM; in experiment [7] it was 2300 µM; in experiment [8], 250 µM; in [9] it was 500 µM; in experiment [10] it was 1500 µM. Besides, the result in experiment [3], in [4] and in experiment [5] was inactive.

(Values after ChEMBL document CHEMBL1949545, “Synthesis and evaluation of malonate-based inhibitors of phosphosugar-metabolizing enzymes: class II fructose-1,6-bis-phosphate aldolases, type I phosphomannose isomerase, and phosphoglucose isomerase” (Bioorg Med Chem, 2012).)
